PMC7993281 (Clinical and Translational Science, 2020)

Key:
[1] = tested on: glucosylceramide (GlcCer) plasma concentration; experiment: MAD study pharmacodynamics: plasma GlcCer; format: in vivo, human
Summary of the method: (§1)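 Healthy men and women (1:1), 8 active and 2 placebo per cohort. Oral 30, 100, 300 or 1,000 mg b.i.d. for 7 days. Morning dose after a 10-hour fast, evening dose 2 hours after dinner. Plasma sampled on Days 1, 2, 4 and 7 and at 24, 48 and 72 h after the last dose. Validated LC-MS/MS. Percent change from Day 1 predose.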

[2] = tested on: lactosylceramide (LacCer) plasma concentration; experiment: MAD study pharmacodynamics: plasma LacCer; format: in vivo, human; conditions: 72 hours after the last dose
Summary of the method: as §1

[3] = tested on: globotriaosylceramide (Gb3) plasma concentration; experiment: MAD study pharmacodynamics: plasma Gb3; format: in vivo, human; conditions: after last dose
[4] = SAD study tolerability/safety; format: in vivo, human
Summary of the method: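 Healthy men aged 18–55 years, single oral doses of 10–2,000 mg, 6 active and 2 placebo per cohort, staggered dosing. Fasted dosing, plus a fed period in the 300 mg cohort after at least 7 days washout. Subjects were confined until 48 h post-dose, with follow-up at 29–34 days. AEs, vital signs, ECG, examination and laboratory tests were summarised descriptively.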

[5] = MAD study tolerability/safety; format: in vivo, human
Summary of the method: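 Healthy men and women aged 18–55 years, BMI 18–30 kg/m2, 8 active and 2 placebo per cohort. Oral 30–1,000 mg b.i.d. for 7 days with staggered dosing. Subjects were confined until 72 h after the last dose, with follow-up at 29–34 days. AEs, vital signs, ECG, physical examination and clinical laboratory tests were recorded and summarised descriptively.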

[6] = Cardiodynamic and exposure-response analysis of QT interval; format: in vivo, human
[7] = tested on: non‐lysosomal glucosylceramidase (GBA2) vs glucosylceramide synthase (GCS); experiment: Relative inhibitory potency on GBA2 versus GCS; format: biochemical
[8] = tested on: organic cation transporter 2; conditions: in vitro; ref Idorsia Pharmaceuticals Ltd, unpublished data; cited from earlier work
[9] = cited from earlier work
[10] = SAD, all doses, fasted conditions, 36 subjects
[11] = MAD 300 mg b.i.d. for 7 days (n = 8)

potency in inhibiting GBA2 relative to GCS [7]: 50 fold
Structure (SMILES): CCCCCN1C[C@H](O)[C@@H](O)[C@H](O)[C@@H]1CO [sinbaglustat, (2S,3R,4R,5S)‐2‐(hydroxymethyl)‐1‐pentylpiperidine‐3,4,5‐triol]
GlcCer percentage change from baseline ([1]; 1,000 mg b.i.d., 72 hours after the last dose): –19%
reduction in GlcCer ([1]; highest tested dose (1,000 mg b.i.d.), repeated treatment): 72%
LacCer percentage change from baseline ([2]; 30 mg b.i.d.): –8%
LacCer percentage change from baseline ([2]; 1,000 mg b.i.d.): –33%
Gb3 mean percentage change from baseline after treatment stop [3]: remained stable for 3 days after treatment stop
AEs in the 30, 300, and 2,000 mg cohort ([4]; SAD): No AE was reported
Dizziness (subjects) ([4]; SAD 10 mg (n = 6)): 1
Number of subjects with at least 1 AE ([4]; SAD 10 mg (n = 6)): 1
Total number of AEs ([4]; SAD 10 mg (n = 6)): 1
Number of subjects with at least 1 AE ([4]; SAD 100 mg (n = 6)): 3
Rash (subjects) ([4]; SAD 100 mg (n = 6)): 1
Total number of AEs ([4]; SAD 100 mg (n = 6)): 3
AEs under fed conditions ([4]; SAD 300 mg fed): no AE was reported
Headache (subjects) ([4]; SAD 1,000 mg (n = 6)): 2
Nausea (subjects) ([4]; SAD 1,000 mg (n = 6)): 1
Number of subjects with at least 1 AE ([4]; SAD 1,000 mg (n = 6)): 3
Palpitations (subjects) ([4]; SAD 1,000 mg (n = 6)): 1
Viral upper respiratory tract (subjects) ([4]; SAD 1,000 mg (n = 6)): 1
Vomiting (subjects) ([4]; SAD 1,000 mg (n = 6)): 1
subjects reporting AEs (of 36 treated) ([4]; SAD, all doses, fasted conditions): 7
subjects reporting AEs [4, 10]: 19%
total AEs reported [4, 10]: 13
serious AEs, severe AEs, AEs leading to discontinuation ([4]; whole study (SAD and MAD), up to end‐of‐study): No serious AEs, severe AEs, or AEs leading to study or treatment discontinuation occurred
Dizziness (subjects) ([5]; MAD 30 mg b.i.d. (n = 8)): 4
Headache (subjects) ([5]; MAD 30 mg b.i.d. (n = 8)): 2
Muscle twitching (subjects) ([5]; MAD 30 mg b.i.d. (n = 8)): 1
Pain in extremity (subjects) ([5]; MAD 30 mg b.i.d. (n = 8)): 1
Viral upper respiratory tract (subjects) ([5]; MAD 30 mg b.i.d. (n = 8)): 1
Total number of AEs ([5]; MAD 30 mg b.i.d. for 7 days (n = 8)): 13
Dizziness (subjects) ([5]; MAD 100 mg b.i.d. (n = 8)): 2
Fatigue (subjects) ([5]; MAD 100 mg b.i.d. (n = 8)): 1
Total number of AEs ([5]; MAD 100 mg b.i.d. for 7 days (n = 8)): 8
Dizziness (subjects) ([5]; MAD 300 mg b.i.d. (n = 8)): 1
Headache (subjects) ([5]; MAD 300 mg b.i.d. (n = 8)): 2
Nausea (subjects) ([5]; MAD 300 mg b.i.d. (n = 8)): 1
Rash (subjects) ([5]; MAD 300 mg b.i.d. (n = 8)): 1
Number of subjects with at least 1 AE [5, 11]: 4
Total number of AEs [5, 11]: 8
Constipation (subjects) ([5]; MAD 1,000 mg b.i.d. (n = 8)): 1
Decreased appetite (subjects) ([5]; MAD 1,000 mg b.i.d. (n = 8)): 3
Diarrhea (subjects) ([5]; MAD 1,000 mg b.i.d. (n = 8)): 2
Dizziness (subjects) ([5]; MAD 1,000 mg b.i.d. (n = 8)): 3
Fatigue (subjects) ([5]; MAD 1,000 mg b.i.d. (n = 8)): 2
Headache (subjects) ([5]; MAD 1,000 mg b.i.d. (n = 8)): 4
Muscle twitching (subjects) ([5]; MAD 1,000 mg b.i.d. (n = 8)): 1
Nausea (subjects) ([5]; MAD 1,000 mg b.i.d. (n = 8)): 3
Palpitations (subjects) ([5]; MAD 1,000 mg b.i.d. (n = 8)): 1
Vomiting (subjects) ([5]; MAD 1,000 mg b.i.d. (n = 8)): 2
female subjects reporting headache (of 4) ([5]; MAD 1,000 mg b.i.d., female subjects): 4
subjects reporting AEs (of 32 treated) ([5]; MAD, all doses): 19
subjects reporting dizziness (of 32) ([5]; MAD, all doses): 10
subjects reporting headache (of 32) ([5]; MAD, all doses): 8
subjects reporting AEs ([5]; MAD, all doses, 32 subjects): 59%
total AEs reported ([5]; MAD, all doses, 32 subjects): 66
effect on QTcF, HR, PR, and QRS intervals ([6]; change‐from‐baseline and placebo‐adjusted change‐from‐baseline): no clinically relevant effect
slope of concentration–ΔΔQTcF relationship ([6]; linear mixed‐effects model, 90% CI −0.00008 to 0.00056, statistically nonsignificant): 0.0002 ms per ng/mL
treatment effect‐specific intercept ([6]; linear mixed‐effects model, nonstatistically significant): -2.7 ms
organic cation transporter 2 interaction [8]: a substrate and an inhibitor
blood‐brain barrier crossing [9]: crosses the blood‐brain barrier
